Data reported in ChEMBL document CHEMBL1128315, “1-(Fluorobenzyl)-4-amino-1H-1,2,3-triazolo[4,5-c]pyridines: synthesis and anticonvulsant activity” (1995).

Columns and labels:
[1] = test system: Rattus norvegicus; assay: Anticonvulsant activity against maximal electroshock-induced seizures in Wistar rats following i.p. administration.; format: functional; settings: ip
How it was run: (§1)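 Male Charles River Wistar rats; maximal electroshock seizure test. Compounds given as solutions or fine dispersions in water or 0.5% methyl cellulose, micronized if not fully soluble. ED50 is the dose protecting 50% against hind limb extension, calculated by Miller–Tainter. Values with a standard error used four doses, at least 12 rats each. Values without one used three doses, six rats each.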

[2] = test system: Rattus norvegicus; assay: Anticonvulsant activity against maximal electroshock-induced seizures in Wistar rats following p.o. administration.; format: functional; settings: po; how it was run: as §1

SMILES | ED50 [1] [mg/kg] | ED50 [2] [mg/kg]
CNc1nccc2c1nnn2Cc1ccccc1C(F)(F)F.Cl | > 25 | 
CNc1nccc2c1nnn2Cc1ccc(F)cc1.Cl | 17 | 
Cl.Nc1nccc2c1nnn2Cc1ccccc1 | 8.7 | 20
CCN(C)c1nccc2c1nnn2Cc1ccccc1F.Cl | > 25 | 
CC(C)Nc1nccc2c1nnn2Cc1ccccc1F.Cl | 14.2 | > 25
Cl.Fc1ccccc1Cn1nnc2c(NCC3CC3)nccc21 | 40 | 
CNc1nccc2c1nnn2Cc1cc(F)ccc1F.Cl | 5 | 
Cl.Nc1nccc2c1nnn2Cc1ccccc1F | 28.4 | 11.5
CNc1nccc2c1nnn2Cc1ccccc1.Cl | 6.3 | 10
CCNc1nccc2c1nnn2Cc1ccccc1F.Cl | 8 | 10
CCCNc1nccc2c1nnn2Cc1ccccc1F.Cl | 14.4 | > 25
Cl.Fc1ccccc1Cn1nnc2c(NC3CC3)nccc21 | 5.6 | 
CNc1nccc2c1nnn2Cc1cccc(F)c1.Cl | 10 | 
CNc1nccc2c1nnn2Cc1ccccc1F.Cl | 4.6 | 4.6
Cl.Nc1nccc2c1nnn2Cc1cc(F)ccc1F | 18 | 
CNc1ncnc2c1ncn2Cc1ccccc1F [BW-A78U] | 1.7 | 2.5
O=C1NC(=O)C(c2ccccc2)(c2ccccc2)N1 [PHENYTOIN] | 10 | 20
